# Assay results taken from ChEMBL document CHEMBL3877264, “Quinolidene-rhodanine conjugates: Facile synthesis and biological evaluation” (Eur J Med Chem, 2017).
# Assays:
# [1] = test system: Pseudomonas fluorescens; assay: Growth inhibition of Pseudomonas fluorescens NCIM 2036 at 3 ug/ml measured after 8 hrs relative to control; format: functional; settings: NCIM 2036, 8 h, read-out: GI
# Summary of the method: (§1)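 Bacteria grown in LB at 37 °C and 180 rpm to OD 1. Compounds added to wells, then 0.1% inoculum of 1 OD culture (620 nm). Growth read as OD at 620 nm after 8 h for gram-negative and after 12 h for gram-positive strains.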
# [2] = test system: Mycobacterium tuberculosis; assay: Growth inhibition of Mycobacterium tuberculosis H37Ra ATCC 25177 at dormant stage at 25 ug/ml measured after 12 days by XTT dye based two fold dilution method relative to control; format: functional; settings: H37Ra ATCC 25177, 288 h, read-out: GI
# Summary of the method: (§2)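 MTB H37Ra was grown in Dubos medium, then exposed in Mycobacterium pheli minimal medium (pH 6.6) to compounds dissolved in DMSO. The assay ended on day 8 (active) or day 12 (dormant). Viable cells were measured by XTT reduction menadione assay at 470 nm, blank-corrected, relative to vehicle control. Triplicates were expressed as mean ± SD. MIC came from dose-response curves.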
# [3] = Antifungal activity against Fusarium oxysporum NCIM 1332 by standard agar method; format: functional
# Summary of the method: (§3)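 MICs determined by standard agar method; DMSO as solvent control.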
# [4] = test system: Mycobacterium tuberculosis; assay: Growth inhibition of Mycobacterium bovis BCG ATCC 35743 at dormant stage at 10 ug/ml measured after 12 days by nitrate reductase dye based two fold dilution method relative to control; format: functional; settings: BCG str. ATCC 35743, 288 h, read-out: GI
# Summary of the method: (§4)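 M. bovis BCG was grown in Dubos medium and assayed in Mycobacterium pheli minimal medium (pH 6.6), with compounds from DMSO stocks. Incubation lasted 8 days for active and 12 days for dormant cultures. Viability was read by nitrate reductase at 540 nm against cell-free blanks, with vehicle set as 100% growth. Primary screen was at 30, 10 and 3 µg/ml, in triplicate, mean ± SD. MIC was taken from dose-response curves.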
# [5] = Cytotoxicity against human HeLa cells measured after 48 hrs by MTT assay; format: toxicity, cell-based
# [6] = Selectivity index, ratio of GI50 for HUVEC to MIC for Mycobacterium bovis BCG ATCC 35743 at dormant stage; settings: pooled result: one value given for 6 cell lines, strains, targets or settings
# Summary of the method: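 SI is the cell-line GI50 divided by the dormant-stage mycobacterial MIC. […] THP-1 macrophages were PMA-differentiated for 24 h.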
# [7] = Cytotoxicity against human A549 cells measured after 48 hrs by MTT assay; format: toxicity, cell-based
# [8] = test system: Mycobacterium tuberculosis; assay: Growth inhibition of Mycobacterium bovis BCG ATCC 35743 at active stage at 3.13 ug/ml measured after 8 days by nitrate reductase dye based two fold dilution method relative to control; format: functional; settings: BCG str. ATCC 35743, 192 h, read-out: GI; summary of the method: as §4
# [9] = test system: Bacillus subtilis; assay: Antibacterial activity against Bacillus subtilis NCIM 2079 measured after 12 hrs; format: functional; settings: NCIM 2079, 12 h; summary of the method: as §1
# [10] = test system: Mycobacterium tuberculosis; assay: Growth inhibition of Mycobacterium tuberculosis H37Ra ATCC 25177 at dormant stage at 12.5 ug/ml measured after 12 days by XTT dye based two fold dilution method relative to control; format: functional; settings: H37Ra ATCC 25177, 288 h, read-out: GI
# [11] = test system: Mycobacterium tuberculosis; assay: Growth inhibition of Mycobacterium tuberculosis H37Ra ATCC 25177 at dormant stage at 100 ug/ml measured after 12 days by XTT dye based two fold dilution method relative to control; format: functional; settings: H37Ra ATCC 25177, 288 h, read-out: GI; summary of the method: as §2
# [12] = Cytotoxicity against human PANC1 cells assessed as growth inhibition at 100 ug/ml measured after 48 hrs by MTT assay relative to control; format: toxicity, cell-based, PANC-1; settings: read-out: GI
# [13] = test system: Pseudomonas fluorescens; assay: Growth inhibition of Pseudomonas fluorescens NCIM 2036 at 10 ug/ml measured after 8 hrs relative to control; format: functional; settings: NCIM 2036, 8 h, read-out: GI; summary of the method: as §1
# [14] = Antifungal activity against Cryptococcus neoformans NCIM 576 by standard agar method; format: functional; summary of the method: as §3
# [15] = test system: Mycobacterium tuberculosis; assay: Growth inhibition of Mycobacterium bovis BCG ATCC 35743 at dormant stage at 0.78 ug/ml measured after 12 days by nitrate reductase dye based two fold dilution method relative to control; format: functional; settings: BCG str. ATCC 35743, 288 h, read-out: GI; summary of the method: as §4
# [16] = test system: Mycobacterium tuberculosis; assay: Growth inhibition of Mycobacterium tuberculosis H37Ra ATCC 25177 at active stage at 1.56 ug/ml measured after 8 days by XTT dye based two fold dilution method relative to control; format: functional; settings: H37Ra ATCC 25177, 192 h, read-out: GI; summary of the method: as §2
# [17] = test system: Mycobacterium tuberculosis; assay: Growth inhibition of Mycobacterium bovis BCG ATCC 35743 at active stage at 100 ug/ml measured after 8 days by nitrate reductase dye based two fold dilution method relative to control; format: functional; settings: BCG str. ATCC 35743, 192 h, read-out: GI
# [18] = test system: Staphylococcus aureus; assay: Antibacterial activity against of Staphylococcus aureus NCIM 2010 measured after 12 hrs; format: functional; settings: NCIM 2010, 12 h; summary of the method: as §1
# [19] = test system: Mycobacterium tuberculosis; assay: Growth inhibition of Mycobacterium tuberculosis H37Ra ATCC 25177 at dormant stage at 6.25 ug/ml measured after 12 days by XTT dye based two fold dilution method relative to control; format: functional; settings: H37Ra ATCC 25177, 288 h, read-out: GI; summary of the method: as §2
# [20] = test system: Mycobacterium tuberculosis; assay: Growth inhibition of Mycobacterium bovis BCG ATCC 35743 at dormant stage at 3.13 ug/ml measured after 12 days by nitrate reductase dye based two fold dilution method relative to control; format: functional; settings: BCG str. ATCC 35743, 288 h, read-out: GI; summary of the method: as §4
# [21] = test system: Mycobacterium tuberculosis; assay: Growth inhibition of Mycobacterium bovis BCG ATCC 35743 at dormant stage at 12.5 ug/ml measured after 12 days by nitrate reductase dye based two fold dilution method relative to control; format: functional; settings: BCG str. ATCC 35743, 288 h, read-out: GI
# [22] = test system: Aspergillus niger; assay: Antifungal activity against Aspergillus niger NCIM 1196 by standard agar method; format: functional; summary of the method: as §3
Compound,inhibition of growth at 3 µg/mL [1],inhibition of growth at 25 µg/mL [2],MIC [3],inhibition of growth at 10 µg/mL [4],GI50 at 48 h [5],Selectivity Index [6],GI50 at 48 h [7],MIC [9],inhibition of growth at 12.5 µg/mL [10],inhibition of growth at 100 µg/mL [11],"inhibition at 48 h, 100 ug/ml [12]",inhibition of growth at 10 µg/mL [13],MIC [14],inhibition of growth at 0.78 µg/mL [15],inhibition of growth at 1.56 µg/mL [16],MIC [18],inhibition of growth at 6.25 µg/mL [19],inhibition of growth at 3.13 µg/mL [20],inhibition of growth at 12.5 µg/mL [21],MIC [22],also measured
COc1ccc2cc(/C=C3\SC(=S)NC3=O)c(Cl)nc2c1,0.629%,103%,50 µg/mL,27.9%,> 100 µg/mL,60.2,> 100 µg/mL,> 30 µg/mL,69.5%,85.2%,29.8%,43.5%,50 µg/mL,-50.5%,-6.28%,> 30 µg/mL,23.2%,81.6%,98.8%,75 µg/mL,inhibition of growth at 3.13 µg/mL [8]: 91.5%; inhibition of growth at 100 µg/mL [17]: 98.9%
O=C(O)CN1C(=O)/C(=C/c2cc3cc(F)ccc3nc2Cl)SC1=S,6.76%,27.7%,25 µg/mL,43.1%,> 100 µg/mL,,> 100 µg/mL,> 30 µg/mL,1.72%,119%,20.8%,1.08%,25 µg/mL,98.5%,-22.9%,> 30 µg/mL,7.26%,99.5%,99.8%,25 µg/mL,
Cc1cccc2cc(/C=C3\SC(=S)NC3=O)c(Cl)nc12,16.9%,103%,200 µg/mL,-5.12%,> 100 µg/mL,10.4,> 100 µg/mL,> 30 µg/mL,49.2%,104%,30.9%,22.9%,100 µg/mL,-16.3%,29.6%,> 30 µg/mL,38.3%,-5.18%,95.4%,150 µg/mL,inhibition of growth at 3.13 µg/mL [8]: -17.7%; inhibition of growth at 100 µg/mL [17]: 93.2%
O=C1NC(=S)S/C1=C\c1cc2cc(F)ccc2nc1Cl,29.3%,95.7%,25 µg/mL,16.9%,> 100 µg/mL,18.9,> 100 µg/mL,> 30 µg/mL,87.3%,97.3%,37.5%,54.6%,25 µg/mL,-38.3%,31.9%,22.6 µg/mL,73.1%,25.5%,100%,25 µg/mL,inhibition of growth at 3.13 µg/mL [8]: 71.3%; inhibition of growth at 100 µg/mL [17]: 97.7%
CCOc1ccc2nc(Cl)c(/C=C3\SC(=S)NC3=O)cc2c1,50.2%,105%,150 µg/mL,93.5%,> 100 µg/mL,50,> 100 µg/mL,28.4 µg/mL,101%,105%,30.1%,41%,50 µg/mL,-57%,28.7%,> 30 µg/mL,102%,100%,101%,25 µg/mL,inhibition of growth at 3.13 µg/mL [8]: 99.4%; inhibition of growth at 100 µg/mL [17]: 96.8%
COc1ccc2nc(Cl)c(/C=C3\SC(=S)NC3=O)cc2c1,76.2%,87.8%,125 µg/mL,-14%,> 100 µg/mL,14.7,> 100 µg/mL,> 30 µg/mL,72.7%,91.6%,24.9%,81.8%,100 µg/mL,-31.1%,23.1%,7.86 µg/mL,27.4%,-4.93%,93.8%,150 µg/mL,inhibition of growth at 3.13 µg/mL [8]: 14.9%; inhibition of growth at 100 µg/mL [17]: 86.3%
O=C1NC(=S)S/C1=C\c1cc2cc(Cl)ccc2nc1Cl,95.6%,96.8%,100 µg/mL,99.6%,> 100 µg/mL,43.7,> 100 µg/mL,9.33 µg/mL,70.3%,85.4%,25.2%,101%,100 µg/mL,-9.1%,23.3%,2.55 µg/mL,89.5%,100%,100%,150 µg/mL,inhibition of growth at 3.13 µg/mL [8]: 98.9%; inhibition of growth at 100 µg/mL [17]: 98.4%
Cc1cccc2cc(/C=C3\SC(=S)N(CC(=O)O)C3=O)c(Cl)nc12,11.2%,96.8%,175 µg/mL,31.6%,> 100 µg/mL,,> 100 µg/mL,> 30 µg/mL,51%,100%,5.9%,21.3%,150 µg/mL,,-2.86%,> 30 µg/mL,-2.45%,,,200 µg/mL,
